Pf Dd2 inh = inhibitors of Plasmodium falciparum Dd2 growth; P. falciparum Dd2 growth, SYBR Green, 72 h; active compounds read low; AID 1159554; activity change, % at 10 µM; 94,000 compounds, 2.3% hits; in the data active = activity change below about -80%
IDH1 R132H inh = inhibitors of human IDH1 R132H; IDH1 R132H reductase, diaphorase/resazurin fluorescence, 60 min; 70,000 compounds, 0.18% hits; inhibition, % at 10 µM; AID 624101; O75874; in the data active = inhibition above about 34%;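 note: 0% = DMSO and 100% = no enzyme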
GASC1 inh = KDM4C (human) demethylase inhibition; Q9H3R0; GST-KDM4C 2-372, H3K9me3 peptide, LANCE TR-FRET; inhibition, % at 12.5 µM; 96,000 compounds, 0.15% hits;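 active = mean replicate inhibition above about 25%, with at least 55% of replicates also reaching it, limit read from the data, passing the limit was not always enough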
Target sequence (Q9H3R0 2-372 limits assumed): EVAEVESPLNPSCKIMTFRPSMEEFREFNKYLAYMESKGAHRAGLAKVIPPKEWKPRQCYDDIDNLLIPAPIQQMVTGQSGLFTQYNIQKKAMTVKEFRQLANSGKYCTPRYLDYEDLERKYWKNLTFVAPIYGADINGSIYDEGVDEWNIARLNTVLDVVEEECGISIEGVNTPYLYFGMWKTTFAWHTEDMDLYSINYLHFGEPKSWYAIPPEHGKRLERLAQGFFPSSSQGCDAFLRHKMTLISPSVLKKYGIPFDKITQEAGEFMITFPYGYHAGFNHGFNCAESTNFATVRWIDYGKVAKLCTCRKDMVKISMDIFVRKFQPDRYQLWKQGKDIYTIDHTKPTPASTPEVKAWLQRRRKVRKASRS
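Material: GST-tagged GASC-1 (JMJD2C) catalytic fragment, aa 2-372. Input: enzyme final amount 10 nM. Medium: HEPES buffer, pH 7.5, plus ascorbate. Reagent: H3K9me3 peptide substrate, Fe(II), 2-oxoglutarate. Doses: single dose. Times: reaction 30 min RT, detection step 1 h RT. Measured by: LANCE TR-FRET. Evaluation: Fall in 671/618 emission ratio as inhibition.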
* marks the source's active call; other numbers are inactive results; ? = inconclusive; . = no result given. This is one part of a sample in which hits are shown more often than they occur.

SMILES | Pf Dd2 inh | IDH1 R132H inh | GASC1 inh
COc1cccc(-c2ccc3c(c2)[C@@H]2[C@@H](CCN2C(=O)C2CCCC2)[C@@H](CO)N3)c1 | -77 | . | 11
COc1ccc(S(=O)(=O)Nc2cccc3c2O[C@@H](CN(C)Cc2ccc(C(=O)Nc4ccccc4N)cc2)[C@@H](C)CN([C@H](C)CO)C3=O)cc1 | -76 | 1 | 0
C/C=C/c1ccc2c(c1)O[C@@H](CN(C)C(=O)NCCC)[C@H](C)CN([C@H](C)CO)S2(=O)=O | -8 | 1 | -2
C[C@@H]1CN([C@@H](C)CO)C(=O)c2cccc(NC(=O)Nc3ccc4c(c3)OCO4)c2O[C@@H]1CN(C)Cc1ccc(C(=O)Nc2ccccc2N)cc1 | -93* | 1 | -1
CCCN(C)C[C@H]1Oc2cc(C#Cc3ccccc3OC)ccc2S(=O)(=O)N([C@@H](C)CO)C[C@H]1C | -63 | 0 | -5
CCS(=O)(=O)N1[C@H](C#N)[C@H](c2ccc(C#CC(C)C)cc2)[C@@H]1CO | -2 | . | -1
CC(C)c1ccc(NC(=O)C[C@H]2CC[C@H]3[C@@H](COc4ccc(NC(=O)Nc5ccc(F)c(F)c5)cc4C(=O)N3C)O2)cc1 | 5 | . | .
C[C@@H]1CN([C@@H](C)CO)C(=O)c2ccccc2-c2ccccc2CO[C@@H]1CN(C)C(=O)Nc1cccc(Cl)c1Cl | -65 | . | -3
O=C(COc1ccccc1)Nc1ccc2oc(-c3ccccc3)nc2c1 | . | 0 | .
O=C(C[C@H]1CC[C@H]2[C@@H](COC[C@H](O)CN2C(=O)C2CC2)O1)NCc1ccncc1 | 8 | . | 0
Cc1noc(C)c1S(=O)(=O)Nc1ccc2c(c1)C(=O)N([C@@H](C)CO)C[C@@H](C)[C@H](CN(C)Cc1ccc3c(c1)OCO3)OCCCC[C@@H](C)O2 | -58 | -1 | 1
CCNC(=O)[C@H]1[C@H](CO)[C@H]2Cn3c(ccc(-c4ccncc4)c3=O)[C@@H]1N2Cc1ccccc1 | 32 | . | -2
COc1cccc(C#Cc2cnc3c(c2)C(=O)N([C@H](C)CO)C[C@@H](C)[C@H](CN(C)C(=O)C2CCCCC2)O3)c1 | -68 | -4 | -3
C[C@H]1CN([C@@H](C)CO)S(=O)(=O)c2ccc(C#Cc3ccncc3)cc2O[C@@H]1CN(C)S(=O)(=O)c1ccc(F)cc1 | -88* | 0 | -2
CCCNC(=O)C[C@@H]1C[C@@H]2c3cc(NC(=O)COC)ccc3O[C@@H]2[C@@H](CO)O1 | 5 | -1 | 1
COc1cccc(C#Cc2cnc3c(c2)C(=O)N([C@H](C)CO)C[C@@H](C)[C@@H](CN(C)C(=O)C2CCCCC2)O3)c1 | -62 | -1 | -1
CN(C)C(=O)c1cccc(-c2cccc(-c3nc(C(=O)NC4CCCCC4)cc4c3[C@@H](CCO)N([S@](=O)C(C)(C)C)C4)c2)c1 | -87* | 0 | -1
CCCNC[C@@H]1[C@@H](c2ccc(C3=CCCCC3)cc2)[C@@H](CO)N1C(=O)C1CCC1 | -73 | . | 1
Cc1noc(C)c1S(=O)(=O)Nc1ccc2c(c1)C(=O)N([C@@H](C)CO)C[C@@H](C)[C@@H](CN(C)C(=O)Nc1ccc(C(F)(F)F)cc1)OCCCC[C@H](C)O2 | -82* | . | ?
CCCc1cn(CC[C@@H]2CC[C@H](NS(=O)(=O)c3ccc(-c4ccccc4)cc3)[C@H](CO)O2)nn1 | -92* | -1 | -2
C[C@@H]1CCCCO[C@@H](CN(C)S(=O)(=O)c2cccs2)[C@H](C)CN([C@@H](C)CO)C(=O)c2cc(NC(=O)NC3CCCCC3)ccc2O1 | -45 | 4 | -1
COc1ccc2c3c(n(C)c2c1)[C@H](CO)N(C(=O)C1CC1)CC31CCN(C(=O)CN(C)C)CC1 | -78 | . | -1
C[C@H](CO)N1C[C@H](C)[C@H](CN(C)Cc2cccnc2)Oc2cc(/C=C/c3ccccc3)ccc2S1(=O)=O | -58 | -1 | -1
CCCNC[C@H]1[C@@H](c2ccc(C3=CCCCC3)cc2)[C@@H](CO)N1C(=O)C1CCC1 | -83* | . | 0
COc1ccc(OCC(=O)Nc2ccc3oc(-c4ccc(C)c(C)c4)nc3c2)cc1 | . | 0 | .
C[C@H](CO)N1C[C@H](C)[C@H](CN(C)S(=O)(=O)c2ccc(Cl)cc2)OCCCC[C@H](C)Oc2ccc(NC(=O)Cc3ccccc3)cc2C1=O | -72 | . | -1
C[C@@H]1CN([C@@H](C)CO)C(=O)c2cc(NC(=O)CCCN(C)C)ccc2O[C@@H](C)CCCCO[C@H]1CN(C)Cc1ccc(C(F)(F)F)cc1 | -84* | . | 6
